Screening results: PubChem, several laboratories
Rows were chosen to be rich in hits. Some 3.4% of all compounds tested hit in one or more screens of this group.
Runt-SMMHC FRET – inhibitors of RUNX1 Runt–CBFb-SMMHC binding, primary screen, biochemical, FRET, Cerulean-Runt, Venus-CBFb-SMMHC, uHTS. actives 0.74% (n = 220,000). Cerulean-Runt/Venus-CBFb-SMMHC FRET ratio 530/480, 1 h. Runt-related transcription factor 1 (Homo sapiens) + Core-binding factor subunit beta …. inhibition, % at 20 µM. AID 1434, 2008;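 active = mean inhibition across duplicate retests at 20 µM reaching about 50%, limit read from the data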;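 also: 0% = DMSO wells and 100% = wells with excess untagged CBFb-SMMHC; inhibitors lower the FRET ratio by blocking Runt binding to CBFb-SMMHC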
Target sequence (Q01196 whole entry, looked up): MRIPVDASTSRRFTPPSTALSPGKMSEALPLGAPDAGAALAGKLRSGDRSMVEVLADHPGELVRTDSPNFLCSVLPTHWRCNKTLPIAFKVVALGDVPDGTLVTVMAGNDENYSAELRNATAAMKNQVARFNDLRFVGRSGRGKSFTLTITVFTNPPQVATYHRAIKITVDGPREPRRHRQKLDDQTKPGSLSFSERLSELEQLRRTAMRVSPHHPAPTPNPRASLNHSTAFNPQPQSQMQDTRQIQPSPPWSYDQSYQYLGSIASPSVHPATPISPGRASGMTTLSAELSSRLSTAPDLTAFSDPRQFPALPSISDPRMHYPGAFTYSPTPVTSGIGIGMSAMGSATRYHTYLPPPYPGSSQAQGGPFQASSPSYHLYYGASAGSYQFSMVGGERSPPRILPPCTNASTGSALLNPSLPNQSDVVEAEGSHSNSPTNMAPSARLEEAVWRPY
Target sequence (Q13951 whole entry, looked up): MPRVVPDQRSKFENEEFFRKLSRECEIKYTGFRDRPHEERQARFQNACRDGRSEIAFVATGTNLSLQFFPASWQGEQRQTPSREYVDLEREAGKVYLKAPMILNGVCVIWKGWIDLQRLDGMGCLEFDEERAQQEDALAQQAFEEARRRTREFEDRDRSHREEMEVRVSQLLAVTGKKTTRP
Efa HMGR inh – inhibitors of E. faecalis class II HMGR, primary screen, biochemical, Enterococcus faecalis; HMG-CoA reductase (Enterococcus faecalis, mvaE); purified E. faecalis HMGR, NADPH absorbance 340 nm kinetic; inhibition, % at 10 µM; actives 0.41% (n = 190,000); AID 1066, 2008;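 active = inhibition above a set limit, the median over all tested compounds plus 3 SD, cut at about 9.5% in these data; inconclusive = no clear call, values can overlap the other calls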;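 also: enzyme runs in reverse so mevalonate oxidation gives rising NADPH absorbance; 0% = complete reaction with DMSO and 100% = background rate lacking mevalonate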
Wee1 degr inh – Wee1 degradation inhibitors, primary screen, cell-based, HeLa, Wee1K328M-luciferase, luminescence | reporter increase, % at 5 µM | actives 1.2% (n = 220,000) | HeLa Luc-Wee1K328M stability; 100% = proteasome inhibitor MG132 effect;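 active = activation above the mean of all tested compounds plus 3 SD, set per screening run, cut at about 8.8% in these data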;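 also: cells exposed to compound for 20 h before luminescence read; 0% = DMSO alone and 100% = MG132 at 30 µM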
PHOSPHO1 block – PubChem AID 1565; Phosphoethanolamine/phosphocholine phosphatase (Homo sapiens), Q8TCT1; recombinant PHOSPHO1, absorbance phosphatase assay; inhibition, % at 13.3 µM; actives 1.1% (n = 290,000); in the data active = inhibition above about 60%
RanGTP-Impb inh – inhibitors of RanGTP-importin-beta interaction, primary screen, biochemical, FRET, CFP-Ran, YFP-importin-beta, homogeneous; Ran GTPase (GTP-bound) - importin-beta complex; cell-free CFP-Ran/YFP-importin-beta FRET ratio; inhibition, % (test concentration not listed); actives 1.1% (n = 300,000); AID 2216, 2009;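 active = more than half of the replicate wells show a fall in the fluorescence ratio signal beyond about 16%, limit read from the data, passing the limit was not always enough; inconclusive = exactly half of the replicate wells pass the set limit; inactive = fewer than half of replicates pass the limit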;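 also: 0% = DMSO wells and 100% = Ran loaded with GDP instead of GTP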
Runt-CBFb FRET – inhibitors of RUNX1 Runt–CBFb binding, primary screen, biochemical, FRET, Cerulean-Runt, Venus-CBFb, uHTS | Runt-related transcription factor 1 (Homo sapiens) + Core-binding factor subunit beta … | inhibition, % at 20 µM | actives 0.46% (n = 220,000) | Cerulean-Runt/Venus-CBFb FRET ratio 530/480, 1 h;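 active = inhibition over about 50% at 20 µM in the single-dose screen, limit read from the data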;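 also: 0% = DMSO wells and 100% = excess unlabeled CBFb competitor control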
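Doses: 20 µM compound in 1% DMSO | Material: Cerulean-labeled Runt domain protein | Amount: Each fluorescent fusion protein 100 nM | Schedule: Two 1 h room-temperature incubations shielded from light | Measured by: FRET fluorescence | Evaluation: Loss of energy transfer signal | Controls: Unlabeled CBFb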
* marks the source's active call; other numbers are inactive results; ? = inconclusive; nt = not tested or not shown.

SMILES	Runt-SMMHC FRET	Efa HMGR inh	Wee1 degr inh	PHOSPHO1 block	RanGTP-Impb inh	Runt-CBFb FRET
Cc1cccc(NC(=O)NCCN2CCN(c3ccccc3)CC2)c1C	nt	nt	nt	28.6	-1.8	nt
COc1ccc(/C(CC2OC(=O)c3ccccc32)=N\NC(N)=O)cc1 (stereo unspecified)	-2.4	-1.1	2.8	33.5	-0.9	2.8
CC(C)(C)C(=O)Nc1nnc(COc2ccc(Cl)cc2)s1	-0.4	nt	1.7	3.6	-0.3	-0.5
Cc1[nH]c2ccccc2c1Cc1n[nH]c(=S)o1	3.1	-6.1	-0.1	90.4*	5.8	11.9
CC(C)(C)NS(=O)(=O)c1ccc(CCC(=O)N2CCOCC2)cc1	1.0	-1.2	2.8	-15.6	34.8*	1.5
COc1ccc(NC(=O)c2onc(C)c2Cl)cc1OC	-7.5	1.1	0.0	6.4	?	0.4
COc1ccc(NC(=O)Cn2c(=O)cnc3ccccc32)cc1S(=O)(=O)N1CCCCC1	nt	nt	nt	nt	0.5	nt
CCn1c(C)cc(/C=C2/SC(=O)N(C(C)C(=O)OC)C2=O)c1C (stereo unspecified)	5.3	nt	-0.4	50.9	3.8	1.1
O=C(Nc1ccc(S(=O)(=O)Nc2nccs2)cc1)C(F)(F)F	nt	nt	nt	nt	4.8	nt
Cc1ccc(S(=O)(=O)N2CCN(C(=O)c3ccc(Br)o3)CC2)c(C)c1	nt	nt	nt	32.0	2.5	nt
Cc1ccc(S(=O)(=O)Oc2ccc(N3C(=O)C4C5CCC(C5)C4C3=O)cc2)cc1 (stereo unspecified)	-0.7	1.8	-0.9	37.9	?	-1.2
CCC(C(=O)NC1CCCCCC1)n1nc(C)c2c(C)n(-c3ccccc3)nc2c1=O (stereo unspecified)	nt	nt	nt	64.7*	1.1	nt
CC1CCCCN1C(=S)NCCc1ccccc1 (stereo unspecified)	-5.8	-0.6	-1.1	88.1*	6.2	1.7
NC(=O)c1ccc(NC(=O)Cn2c(=O)n(-c3ccccc3)c(=O)c3oc4ccccc4c32)cc1	1.9	-8.4	9.9*	44.0	8.1	0.1
COc1ccc(OC)c(C2CC(=O)N3CN(c4ccccc4F)CSC3=C2C#N)c1 (stereo unspecified)	41.8	0.1	-2.8	85.7*	-40.5	15.9
Cc1ccc(C(=O)Nc2nc(-c3ccccn3)cs2)o1	-0.7	nt	-2.2	14.7	5.8	10.0
COc1cccc(CNC(=O)CCCn2nc(C)c3c(C)n(-c4ccc(C)cc4)nc3c2=O)c1OC	nt	nt	nt	19.9	6.1	nt
OC1CCCN(CC(O)COC(c2ccccc2)c2ccccc2)C1 (stereo unspecified)	0.8	nt	4.4	43.2	-4.5	3.8
CC(=O)N1CCc2c(sc(NC(=O)CCS(=O)(=O)c3ccccc3)c2C(N)=O)C1	nt	nt	nt	28.7	7.1	nt
COc1ccc(-c2nc(CN3CCN(c4ncnc5ccccc45)CC3)c(C)o2)c(OC)c1	3.5	-2.4	-1.9	64.2*	2.2	-4.6
O=c1ccc2cc3c4c(c2o1)CCCN4CCC3	3.8	-6.0	0.1	36.6	92.0*	4.8
COc1ccc(NC(=O)NC2CCCCCCC2)cc1OC	nt	nt	nt	31.3	-0.8	nt
CC(=O)NC(CC(=O)Nc1cc(Cl)ccc1-n1cncn1)c1ccccc1 (stereo unspecified)	nt	nt	nt	nt	1.2	nt
COc1cccc(C2CC(=O)N3CN(c4ccccc4F)CSC3=C2C#N)c1 (stereo unspecified)	33.8	-4.5	-3.1	28.8	11.3	15.0
O=C(CSc1n[nH]c(=O)[nH]c1=O)N/N=C/C=C/c1ccccc1	0.5	nt	1.1	31.6	0.3	2.1
SMILES	Runt-SMMHC FRET	Efa HMGR inh	Wee1 degr inh	PHOSPHO1 block	RanGTP-Impb inh	Runt-CBFb FRET
COc1cc(/C=C/C(=O)O)cc(S(=O)(=O)N2CCN(S(=O)(=O)c3ccc(Cl)cc3)CC2)c1OC	nt	nt	nt	41.5	4.3	nt
CC(C)CNC(=O)CSc1ccc(Cl)cc1	-2.8	37.3*	-1.6	13.8	-1.2	0.3
Cc1ccc(-n2nc3c(=O)n(CCCC(=O)NCc4cccc(F)c4)nc(C)c3c2C)cc1	nt	nt	nt	52.6	0.0	nt
CCc1ccccc1NC(=O)CNCC(=O)Nc1ccccc1CC	nt	nt	nt	18.4	-3.3	nt
O=C1NC(=S)SC1=C1CCCCCC1	6.2	-1.8	-3.1	83.6*	-1.1	34.1
CNS(=O)(=O)c1cccc(C(=O)Nc2cccnc2)c1	-5.5	0.6	10.8*	30.1	2.4	-2.0
COCCCNC(=S)NCCCNc1nc2cc(C)cc(C)c2cc1C#N	65.9*	0.0	3.5	32.3	-8.8	20.2
COc1ccc(CC(=O)NC(c2ccccc2)c2ccc(C)cc2)c(OC)c1 (stereo unspecified)	nt	nt	nt	22.0	2.5	nt
CC(C)Nc1nc(NC(C)C)nc(Nn2cnnc2)n1	-1.4	-0.2	3.3	14.8	-2.0	-0.7
Cn1c(SCCCC(=O)c2ccccc2)nnc1-c1ccncc1	1.8	-2.2	6.1	68.0*	1.8	-0.7
O=C(NNC(=O)C1[C@H]2CCCC[C@@H]12)c1ccc(=O)oc1 (stereo partly specified)	82.5*	nt	-0.9	5.5	-0.1	27.6
CCOC(=O)c1ccc(NC(=O)CCS(=O)(=O)Cc2ccccc2)cc1	nt	nt	nt	62.8*	0.6	nt
CCOc1ccc(N2CC(C(=O)N3CCCCCC3)CC2=O)cc1 (stereo unspecified)	nt	nt	nt	31.0	0.3	nt
COC(=O)C1=CN(CCCN2CCCC2=O)C=C(C(=O)OC)C1c1cccs1	86.8*	-0.9	0.3	3.4	?	23.7
Cn1c(SCC(=O)N/N=C/C=C\c2ccco2)nc2ccccc21	-2.3	4.6	-2.3	73.4*	-4.0	1.2
CC1CCCCC1NC(=O)CCNC(=O)N1CC(=O)Nc2ccccc21 (stereo unspecified)	nt	nt	nt	22.2	-0.3	nt
COc1ccc(C(=O)N=C2SC3CS(=O)(=O)CC3N2Cc2ccc(F)cc2)cc1 (stereo unspecified)	nt	nt	nt	34.4	1.4	nt
COc1ccc(CN(C)C(=O)c2[nH]c(C)c(C(C)=O)c2C)c(OC)c1OC	nt	nt	nt	27.9	-1.1	nt
CCc1ccc(C(=O)NNC(=O)OC)cc1	1.4	-4.9	2.4	-0.4	6.2	69.4*
N#Cc1cccc(C(c2nnnn2C2CCCC2)N2CCCCCC2)c1 (stereo unspecified)	-1.8	0.0	1.8	62.3*	-0.3	-4.1
